Values after ≈ are worked out from the molar mass of the structure shown. Some results are limits rather than exact numbers.

Tested on in one data set: not listed separately
The experiment in a line: Antimitotic activity in rat ASK cells assessed as reversal of astrocyte formation at 20 ug/mL. It is filed as functional.
Details: not given
In outline:
(§1)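 Cultured rat glioma (ASK) cells were used, following Swanson et al. The antimitotic read-out was the dose giving 100% reversal of astrocyte conversion. Pure lignans were tested across a range of concentrations.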
Take `COc1cc(-c2c3c(cc4c(OC)c5c(cc24)OCO5)COC3=O)cc(OC)c1OC`: the Activity amounted to 100%.
In the case of `COc1cc(-c2c3c(c(O)c4c(OC)c5c(cc24)OCO5)COC3=O)cc(OC)c1OC`, the Activity worked out at 100%.

The subject of the next data set is P388. Description: Cytotoxicity in mouse P388 cells. The class given is functional. The following applies: read-out: ED50 (the source's name).
Turning to `COc1cc(-c2c3c(cc4c(OC)c5c(cc24)OCO5)COC3=O)cc(OC)c1OC`, the EC50 was 1.8 µg/mL (≈ 4.24 µM).
On the same count and under the same terms, the value for `COc1cc(-c2c3c(c(O)c4c(OC)c5c(cc24)OCO5)COC3=O)cc(OC)c1OC` was 4 µg/mL (≈ 9.08 µM).

Tested on in the next data set: not listed separately
Description: Cytotoxicity against human KBV1 cells. The following applies: KB-V1, read-out: ED50 (the source's name). The class given is functional.
Turning to `COc1cc(-c2c3c(cc4c(OC)c5c(cc24)OCO5)COC3=O)cc(OC)c1OC`, the EC50 is 4.2 µg/mL (≈ 9.9 µM).
Take `COc1cc(-c2c3c(c(O)c4c(OC)c5c(cc24)OCO5)COC3=O)cc(OC)c1OC`: the EC50 was determined as 8.7 µg/mL (≈ 19.8 µM).

Tested on in another data set: not listed separately
Description: Cytotoxicity against human BC1 cells. It is filed as functional. The following applies: read-out: ED50 (the source's name).
Turning to `COc1cc(-c2c3c(cc4c(OC)c5c(cc24)OCO5)COC3=O)cc(OC)c1OC`, the EC50 is 2.9 µg/mL (≈ 6.83 µM).
With `COc1cc(-c2c3c(c(O)c4c(OC)c5c(cc24)OCO5)COC3=O)cc(OC)c1OC`, the EC50 came out at 7.6 µg/mL (≈ 17.3 µM).

Tested on in the next data set: not listed separately
Description: Antimitotic activity in rat ASK cells assessed as reversal of astrocyte formation at 100 ug/mL. It is filed as functional.
Details: not given
In outline: as §1
Consider `COc1cc(-c2c3c(cc4c(OC)c5c(cc24)OCO5)COC3=O)cc(OC)c1OC`, for which the Activity worked out at 100%.
In the case of `COc1cc(-c2c3c(c(O)c4c(OC)c5c(cc24)OCO5)COC3=O)cc(OC)c1OC`, the Activity was 100%.

Tested on in the next data set: not listed separately
Description: Toxicity in brine shrimp. It is filed as organism-based. The following applies: artemia, in vivo.
`COc1cc(-c2c3c(cc4c(OC)c5c(cc24)OCO5)COC3=O)cc(OC)c1OC` displayed an LC50 of 435 µg/mL (≈ 1020 µM).
Same read-out and setting: in the case of `COc1cc(-c2c3c(c(O)c4c(OC)c5c(cc24)OCO5)COC3=O)cc(OC)c1OC` it was > 500 µg/mL.

Tested on in a further data set: not listed separately
Description: Antimitotic activity in rat ASK cells assessed as reversal of astrocyte formation at 0.0064 ug/mL. The class given is functional.
Details: not given
In a few lines: as §1
As to `COc1cc(-c2c3c(cc4c(OC)c5c(cc24)OCO5)COC3=O)cc(OC)c1OC`, the Activity is recorded as 0%.
As for `COc1cc(-c2c3c(c(O)c4c(OC)c5c(cc24)OCO5)COC3=O)cc(OC)c1OC`, the Activity is given as 0%.

The next data set concerns HT. The experiment in a line: Cytotoxicity against human HT cells. It is filed as functional. The following applies: read-out: ED50 (the source's name).
As for `COc1cc(-c2c3c(cc4c(OC)c5c(cc24)OCO5)COC3=O)cc(OC)c1OC`, the EC50 is 3.4 µg/mL (≈ 8.01 µM).
With `COc1cc(-c2c3c(c(O)c4c(OC)c5c(cc24)OCO5)COC3=O)cc(OC)c1OC`, the EC50 was found to be 15.6 µg/mL (≈ 35.4 µM).

The subject of the next data set is Col2. The experiment in a line: Cytotoxicity against human Col2 cells. The class given is functional. The following applies: read-out: ED50 (the source's name).
Regarding `COc1cc(-c2c3c(cc4c(OC)c5c(cc24)OCO5)COC3=O)cc(OC)c1OC`, the EC50 stood at 3.2 µg/mL (≈ 7.54 µM).
The same measure, in the same setting: in the case of `COc1cc(-c2c3c(c(O)c4c(OC)c5c(cc24)OCO5)COC3=O)cc(OC)c1OC` it was 12.8 µg/mL (≈ 29.1 µM).

Tested on in the next data set: not listed separately
The experiment in a line: Cytotoxicity against human U373 cells. The class given is functional, U-373MG ATCC. The following applies: U373 MG, read-out: ED50 (the source's name).
Turning to `COc1cc(-c2c3c(cc4c(OC)c5c(cc24)OCO5)COC3=O)cc(OC)c1OC`, the EC50 came to 5.9 µg/mL (≈ 13.9 µM).
Regarding `COc1cc(-c2c3c(c(O)c4c(OC)c5c(cc24)OCO5)COC3=O)cc(OC)c1OC`, the EC50 was 16.3 µg/mL (≈ 37 µM).

The next data set has as its system ZR-75-1. Description: Cytotoxicity against human ZR-75-1 cells. The class given is functional. The following applies: read-out: ED50 (the source's name).
In the case of `COc1cc(-c2c3c(cc4c(OC)c5c(cc24)OCO5)COC3=O)cc(OC)c1OC`, the EC50 was > 20 µg/mL.
Same read-out and setting: the value for `COc1cc(-c2c3c(c(O)c4c(OC)c5c(cc24)OCO5)COC3=O)cc(OC)c1OC` was > 20 µg/mL.

Tested on in a further data set: not listed separately
Description: Antimitotic activity in rat ASK cells assessed as reversal of astrocyte formation at 0.16 ug/mL. It is filed as functional.
Details: not given
In a few lines:
as §1
With `COc1cc(-c2c3c(cc4c(OC)c5c(cc24)OCO5)COC3=O)cc(OC)c1OC`, the Activity came to 0%.
Still for that read-out and setting: the value for `COc1cc(-c2c3c(c(O)c4c(OC)c5c(cc24)OCO5)COC3=O)cc(OC)c1OC` was 0%.

For another data set, the system named is LNCaP. The experiment in a line: Cytotoxicity against human LNCAP cells. The class given is functional. The following applies: read-out: ED50 (the source's name).
Turning to `COc1cc(-c2c3c(cc4c(OC)c5c(cc24)OCO5)COC3=O)cc(OC)c1OC`, the EC50 amounted to 3.2 µg/mL (≈ 7.54 µM).
Consider `COc1cc(-c2c3c(c(O)c4c(OC)c5c(cc24)OCO5)COC3=O)cc(OC)c1OC`, for which the EC50 was 11.6 µg/mL (≈ 26.3 µM).

Tested on in the next data set: not listed separately
The experiment in a line: Antimitotic activity in rat ASK cells assessed as reversal of astrocyte formation at 0.8 ug/mL. The class given is functional.
Details: not given
In a few lines: as §1
Take `COc1cc(-c2c3c(cc4c(OC)c5c(cc24)OCO5)COC3=O)cc(OC)c1OC`: the Activity turned out to be 0%.
The same measure, in the same setting: in the case of `COc1cc(-c2c3c(c(O)c4c(OC)c5c(cc24)OCO5)COC3=O)cc(OC)c1OC` it was 0%.

Another data set concerns KB. Description: Cytotoxicity against human KB cells. The class given is functional. The following applies: read-out: ED50 (the source's name).
Regarding `COc1cc(-c2c3c(cc4c(OC)c5c(cc24)OCO5)COC3=O)cc(OC)c1OC`, the EC50 is 2.2 µg/mL (≈ 5.18 µM).
As for `COc1cc(-c2c3c(c(O)c4c(OC)c5c(cc24)OCO5)COC3=O)cc(OC)c1OC`, the EC50 was found to be 6 µg/mL (≈ 13.6 µM).

The test system of the next data set is Lu1. The experiment in a line: Cytotoxicity against human Lu1 cells. The class given is functional. The following applies: read-out: ED50 (the source's name).
As to `COc1cc(-c2c3c(cc4c(OC)c5c(cc24)OCO5)COC3=O)cc(OC)c1OC`, the EC50 is 4.3 µg/mL (≈ 10.1 µM).
On the same count and under the same terms, the value for `COc1cc(-c2c3c(c(O)c4c(OC)c5c(cc24)OCO5)COC3=O)cc(OC)c1OC` was 11.7 µg/mL (≈ 26.6 µM).

Tested on in the next data set: not listed separately
Description: Antimitotic activity in rat ASK cells assessed as reversal of astrocyte formation at 4 ug/mL. It is filed as functional.
Details: not given
In a few lines: as §1
Consider `COc1cc(-c2c3c(cc4c(OC)c5c(cc24)OCO5)COC3=O)cc(OC)c1OC`, for which the Activity is listed as 100%.
Still for that read-out and setting: in the case of `COc1cc(-c2c3c(c(O)c4c(OC)c5c(cc24)OCO5)COC3=O)cc(OC)c1OC` it was 0%.

A further data set deals with A-431. Description: Cytotoxicity against human A431 cells. The following applies: read-out: ED50 (the source's name). The class given is functional.
`COc1cc(-c2c3c(cc4c(OC)c5c(cc24)OCO5)COC3=O)cc(OC)c1OC`: the EC50 was > 20 µg/mL.
Turning to `COc1cc(-c2c3c(c(O)c4c(OC)c5c(cc24)OCO5)COC3=O)cc(OC)c1OC`, the EC50 worked out at 6.2 µg/mL (≈ 14.1 µM).

Tested on in the next data set: not listed separately
The experiment in a line: Antimitotic activity in rat ASK cells assessed as reversal of astrocyte formation at 0.032 ug/mL. The class given is functional.
Details: not given
In a few lines:
as §1
Turning to `COc1cc(-c2c3c(cc4c(OC)c5c(cc24)OCO5)COC3=O)cc(OC)c1OC`, the Activity is given as 0%.
The same measure, in the same setting: the value for `COc1cc(-c2c3c(c(O)c4c(OC)c5c(cc24)OCO5)COC3=O)cc(OC)c1OC` was 0%.

One may read the LC50 as the concentration that kills 50% of the test population. The low end stands for a more lethal substance, the high end for a less lethal substance.
